One series relates to PC-12. In words: Cytotoxicity against rat PC12 cells. The format is cell-based.
Series [1] concerns the target Sigma non-opioid intracellular receptor 1 (Rattus norvegicus) (UniProt Q9R0C9). Description: Agonist activity at sigma1 receptor in rat PC12 cells assessed as decrease in NGF-induced neurite elongation at 0.25 uM after 5 days by phase contrast microscopy in presence of 5 uM sigma1 receptor antagonist BD-1064 relative to compound alone. The series is classed as functional, cell-based. Further details: scale not given: the % may be the effect or the level left. As to conditions: PC-12, in the assay text read “BD-1063” for “BD-1064”. The method, boiled down: (§1)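 Culture conditions match the neurite-outgrowth note: PC12 cells on poly-D-lysine coverslips with NGF 2.5 ng/mL ± drug for 5 days, BD-1063 at 5 µM final where used. Cells were then fixed in 4% PFA and imaged by phase contrast, six fields per coverslip. Neurite length was traced from cell body to tip, measured blind by two examiners; ≥3 independent experiments; mean ± SEM.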

Series [2] deals with Sigma non-opioid intracellular receptor 1 (Cavia porcellus, UniProt Q60492). Description: Displacement of [3H]-(+)-pentazocine from sigma1 receptor in guinea pig brain membrane after 150 mins by liquid scintillation counting. The format is cell membranes. The method, boiled down:
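Membranes (500 µg protein) incubated with 3 nM [3H]-(+)-pentazocine and nine test concentrations in 50 mM Tris-HCl pH 7.4, 150 min at 37 °C. Nonspecific binding defined by 10 µM haloperidol. Samples filtered on PEI-presoaked GF/B filters and counted by liquid scintillation; Ki calculated from these curves.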
A general note: Loss of bound radioactivity is the signal in a displacement assay; it reports binding, not function.

In series [3] the target is Kappa-type opioid receptor (Cavia porcellus) (UniProt P41144). Description: Displacement of [3H]-U69593 from kappa opioid receptor in guinea pig brain membrane assessed as residual binding at 1 uM after 150 mins by liquid scintillation counting. The series is classed as cell membranes. Put shortly: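 Guinea pig brain membranes (about 75 µg protein) incubated with 1 nM [3H]-U69,593 in 50 mM Tris, 8 mM MgCl2, pH 7.4, 150 min at 37 °C. Nonspecific binding with 10 µM unlabeled U69,593. Filtration, then solid scintillator counting in triplicate. Residual binding taken at 1 µM; otherwise IC50 from ≥6 concentrations, Ki by Cheng-Prusoff (Kd 0.69 nM).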

The next series is filed under the species Sus scrofa. Description: Displacement of [3H]-(+)-MK-801 from NMDA receptor PCP binding site in pig brain cortex assessed as residual binding at 10 uM after 150 mins by scintillation counting. The method, boiled down: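 Pig brain cortex membranes (about 100 µg protein) incubated with 2 nM [3H]-(+)-MK-801 in 5 mM Tris-acetate/1 mM EDTA pH 7.5, 150 min at rt. Nonspecific binding with 10 µM (+)-MK-801. Filtration, then solid scintillator counting. Residual binding measured at 10 µM test compound.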

The target of series [4] is Sigma non-opioid intracellular receptor 1 (Rattus norvegicus) (UniProt Q9R0C9). Description: Agonist activity at sigma1 receptor in rat PC12 cells assessed as cells with increase in NGF-induced neurite outgrowth at 0.01 uM after 5 days by phase contrast microscopy. The series is classed as functional, cell-based. As to conditions: PC-12. The method, boiled down:
(§2)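 PC12 cells grown at 37 °C, 5% CO2 in RPMI with 5% FBS and 10% horse serum. Replated at 0.25 × 10^4 cells/cm2 on poly-D-lysine glass coverslips. After 24 h, switched to 0.5% HS medium with NGF 2.5 ng/mL ± drug, BD-1063 at 5 µM final where used. After 5 days, fixed in 4% PFA. Cells with ≥1 neurite at least one cell-body diameter long were scored blind by two examiners; ≥3 independent experiments.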

The nature of series [5]: Displacement of [3H]-DTG from sigma2 receptor in guinea pig brain membrane after 120 mins by liquid scintillation counting. The format is cell membranes, Cavia porcellus. Put shortly:
(§3)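 For σ2, membranes (360 µg protein) incubated at rt for 120 min with 3 nM [3H]DTG plus 0.4 µM (+)-SKF10,047, with nine test concentrations in 50 mM Tris-HCl pH 8.0; nonspecific binding with 5 µM DTG. For σ1, 3 nM [3H]-(+)-pentazocine, 150 min at 37 °C, pH 7.4, haloperidol 10 µM. Both read by filtration and scintillation counting; Ki values derived.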

Series [6] deals with Sigma non-opioid intracellular receptor 1 (Rattus norvegicus) (UniProt Q9R0C9). Description: Agonist activity at sigma1 receptor in rat PC12 cells assessed as increase of NGF-induced neurite elongation at 0.25 uM after 5 days by phase contrast microscopy. The format is functional, cell-based. As to conditions: PC-12. The method, boiled down: as §1
Series [7] deals with HaCaT. Description: Cytotoxicity against human HaCaT cells at 1x10'-8 to 1x10'-5 M after 72 hrs by MTT assay. The series is classed as cell-based. Put shortly: (§4)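 HaCaT cells plated at 5000/well. After 24 h, exposed to 1 × 10^-8 to 1 × 10^-5 for 48 or 72 h at 37 °C, 5% CO2, in medium with 5% FBS or serum-free (N = 6 each). Viability was read as optical density in an MTT-based assay.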
On the technique in general: Formazan colour is commonly taken as a measure of viable cells.

The test system of series [8] is HaCaT. In words: Cytotoxicity against human HaCaT cells at 1x10'-8 to 1x10'-5 M after 48 hrs by MTT assay. The format is cell-based. Put shortly: as §4
In series [9] the target is Sigma non-opioid intracellular receptor 1 (Rattus norvegicus) (UniProt Q9R0C9). In words: Agonist activity at sigma1 receptor in rat PC12 cells assessed as cells with increase in NGF-induced neurite outgrowth at 0.25 uM after 5 days by phase contrast microscopy in presence of 5 uM sigma1 receptor antagonist BD-1063. The format is functional, cell-based. The settings on record: PC-12. The method, boiled down:
as §2

For the next series, the species on record is Cavia porcellus. In words: Selectivity ratio of Ki for sigma2 receptor in guinea pig brain membrane to Ki for sigma1 receptor in guinea pig brain membrane. The format is cell membranes. The method, boiled down:
as §3

Series [10] has as its target Mu-type opioid receptor (Cavia porcellus) (UniProt P97266). In words: Displacement of [3H]-DAMGO from mu opioid receptor in guinea pig brain membrane assessed as residual binding at 1 uM after 150 mins by liquid scintillation counting. The format is cell membranes. Put shortly: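 Guinea pig brain membranes (about 75 µg protein) incubated with 1 nM [3H]-DAMGO in 50 mM Tris, 8 mM MgCl2, 400 µM PMSF, pH 7.4, 150 min at 37 °C. Nonspecific binding with 10 µM naloxone. Filtration, then solid scintillator counting in triplicate. Residual binding taken at 1 µM test compound; otherwise IC50 from ≥6 concentrations, Ki by Cheng-Prusoff (Kd 0.57 nM).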

Series [11] addresses Sigma non-opioid intracellular receptor 1 (Rattus norvegicus) (UniProt Q9R0C9). Description: Agonist activity at sigma1 receptor in rat PC12 cells assessed as increase of NGF-induced neurite elongation at 0.05 uM after 5 days by phase contrast microscopy. As to conditions: PC-12. The series is classed as functional, cell-based. Put shortly:
as §1

The target is the same in series [12]. Description: Agonist activity at sigma1 receptor in rat PC12 cells assessed as cells with increase in NGF-induced neurite outgrowth at 0.05 to 2.5 uM after 5 days by phase contrast microscopy. The settings on record: PC-12.
For series [13] the target is unchanged. In words: Agonist activity at sigma1 receptor in rat PC12 cells assessed as cells with increase in NGF-induced neurite outgrowth at 2.5 uM after 5 days by phase contrast microscopy. The format is functional, cell-based. The settings on record: PC-12. Put shortly: as §2
Series [14] shares this target. In words: Agonist activity at sigma1 receptor in rat PC12 cells assessed as increase of NGF-induced neurite length at 2.5 uM after 5 days by phase contrast microscopy. As to conditions: PC-12. The series is classed as functional, cell-based. The method, boiled down:
as §1

Series [15] shares this target. In words: Agonist activity at sigma1 receptor in rat PC12 cells assessed as cells with increase in NGF-induced neurite outgrowth at 0.25 uM after 5 days by phase contrast microscopy. The settings on record: PC-12. The series is classed as functional, cell-based. Put shortly:
as §2

Series [16] shares this target. In words: Agonist activity at sigma1 receptor in rat PC12 cells assessed as cells with increase in NGF-induced neurite outgrowth at 0.05 uM after 5 days by phase contrast microscopy. The series is classed as functional, cell-based. The settings on record: PC-12. Put shortly: as §2

Structures are written as SMILES. Activity calls are given as the source filed them. The calls are words filed in the database; no cut-off is given here.

Chain of Sigma non-opioid intracellular receptor 1 (Rattus norvegicus) (Q9R0C9 whole entry): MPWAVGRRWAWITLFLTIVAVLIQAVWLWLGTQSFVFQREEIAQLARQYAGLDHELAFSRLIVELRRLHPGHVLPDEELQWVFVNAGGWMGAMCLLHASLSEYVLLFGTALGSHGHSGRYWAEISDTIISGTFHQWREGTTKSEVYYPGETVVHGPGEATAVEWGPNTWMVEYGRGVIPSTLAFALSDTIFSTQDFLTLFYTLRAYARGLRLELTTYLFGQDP
Chain of Mu-type opioid receptor (Cavia porcellus) (P97266 whole entry): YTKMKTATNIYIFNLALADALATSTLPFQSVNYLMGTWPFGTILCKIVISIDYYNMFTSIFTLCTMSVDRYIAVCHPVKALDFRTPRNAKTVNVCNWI
Chain of Sigma non-opioid intracellular receptor 1 (Q60492 whole entry): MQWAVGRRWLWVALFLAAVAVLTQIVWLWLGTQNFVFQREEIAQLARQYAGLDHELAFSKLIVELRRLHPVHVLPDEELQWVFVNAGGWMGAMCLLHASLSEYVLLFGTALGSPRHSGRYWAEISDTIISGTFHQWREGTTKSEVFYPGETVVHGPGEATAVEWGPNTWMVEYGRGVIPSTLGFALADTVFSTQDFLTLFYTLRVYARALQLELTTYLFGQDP
Chain of Kappa-type opioid receptor (Cavia porcellus) (P41144 whole entry): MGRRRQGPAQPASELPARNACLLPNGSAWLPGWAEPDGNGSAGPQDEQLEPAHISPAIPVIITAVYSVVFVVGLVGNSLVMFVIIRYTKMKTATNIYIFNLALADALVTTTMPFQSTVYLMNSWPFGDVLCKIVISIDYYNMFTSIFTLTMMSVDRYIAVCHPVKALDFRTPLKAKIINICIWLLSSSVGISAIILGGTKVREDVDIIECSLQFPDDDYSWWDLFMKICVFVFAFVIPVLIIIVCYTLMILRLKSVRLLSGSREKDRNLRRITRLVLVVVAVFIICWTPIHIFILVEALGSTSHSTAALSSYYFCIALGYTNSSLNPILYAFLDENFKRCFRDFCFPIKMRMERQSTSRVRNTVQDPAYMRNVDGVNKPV

A word on the Ki: it is a dissociation constant, usually derived from enzyme kinetics or from competition with a known ligand. `CC(CCN1CCCCC1)c1ccc(-c2ccccc2)cc1.Cl` (racemic): the Activity result with PC-12 is “Non-toxic”; in series [1], 31%; in [3], 36%; in the series listed under Sus scrofa it was 25%; in series [4], 23.4%; in series [6], 131 µm. Besides, the Activity result with HaCaT [7] was “Non-toxic”; in the series with HaCaT [8], “Non-toxic”; in series [9] it was 18.6%; in [10] it was 0%. Besides, the values for the Ki in series [2] and in series [5] were 0.7 nM and 103 nM, respectively. Besides, the Ratio Ki in the series listed under Cavia porcellus stood at 147.
For `C/C(=C\CN1CCCCC1)c1ccc(-c2ccccc2)cc1`, the results for the Ki in series [2] and in series [5] were 0.86 nM and 111 nM, respectively. Also, the Activity in [3] turned out to be 6%; in the series filed under Sus scrofa it was 32%; in [10], 0%. Further, the outcome in series [11], in series [6], in series [12], in series [13], in series [14] and in series [15] was inactive. In addition, in series [16], the outcome was inactive. In the series filed under Cavia porcellus, the Ratio Ki is 129.

Source of the values: ChEMBL document CHEMBL1914335, “Identification of a potent and selective σ₁ receptor agonist potentiating NGF-induced neurite outgrowth in PC12 cells” (Bioorg Med Chem, 2011).
